From ChEMBL document CHEMBL1138380, “4-Aminopyrimidines as novel HIV-1 inhibitors” (Bioorg Med Chem Lett, 2007)

Legend:
[1] = Cytotoxicity against HEK293T cells after 48 hrs; type: cell-based, HEK-293T; conditions: human
How it was run: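 293T cells seeded at 700 cells/well in 1536-well format and cultured 24 h at 37 °C under 5% CO2. Compounds serially diluted in DMSO were added. After culture, viability was read by Alamar Blue diluted 1:1 in DMEM, incubated 4 h at room temperature, with fluorescence intensity measured.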

[2] = tested on: Human immunodeficiency virus; assay: Antiviral activity against HIV in HEK293T cells after 48 hrs; type: functional, organism-based; conditions: Human immunodeficiency virus 1, HEK-293T
How it was run: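 HEK 293T cells grown in DMEM with 10% FBS and Pen/Strep/glutamine, seeded at 700 cells/well in 1536-well format, then cultured 24 h at 37 °C under 5% CO2. Compounds serially diluted in DMSO were added and incubated 1 h at 37 °C. Cells were then infected with HIV reporter virus at MOI ~1.0 and cultured 48 h at 37 °C. Read-out was luciferase activity.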

| EC50 [2] | Structure (SMILES) | CC50 at 48 h [1] |
| --- | --- | --- |
| 18 nM | CCc1nc(C)nc(NC(CC)c2ccc(Oc3ccc(F)cc3)cc2)c1Br (stereo not drawn) | > 10000 nM |
| 1190 nM | CCc1ncnc(NC(C)c2ccc(NC(C)=O)cc2)c1Cl (stereo not drawn) | > 10000 nM |
| 96 nM | CCCc1cc(NC(CC)c2ccc(Oc3ccc(F)cc3)cc2)ncn1 (stereo not drawn) | > 10000 nM |
| 139 nM | CCc1ncnc(NC(C)c2ccc3ccccc3c2)c1Cl (stereo not drawn) | > 10000 nM |
| 31 nM | CCC(Nc1cc(COC)ncn1)c1ccc(Oc2ccc(F)cc2)cc1 (stereo not drawn) | > 10000 nM |
| 816 nM | CCc1ncnc(NC(C)c2sc3ccccc3c2C)c1Cl (stereo not drawn) | > 10000 nM |
| 29 nM | CCc1ncnc(NC(C)c2ccc3c(c2)NCCO3)c1Cl (stereo not drawn) | > 10000 nM |
| 0.5 nM | O=C1Nc2ccc(Cl)cc2C(C#CC2CC2)(C(F)(F)F)O1 (single isomer, unassigned) [EFAVIRENZ] | 10000 nM |
| 341 nM | CCc1ncnc(NC(CC)c2ccc(N(C)C)cc2)c1Cl (stereo not drawn) | > 10000 nM |
| 95 nM | CCc1ncnc(NC(C)c2cccc3ccccc23)c1Cl (stereo not drawn) | > 10000 nM |
| 35 nM | CCc1ncnc(NC(C)c2ccc3c(c2)N(C(C)=O)CCO3)c1Cl (stereo not drawn) | > 10000 nM |
| 3020 nM | CCc1ncnc(NC(C)c2ccc(NC(=O)N(C)CCOCCN(C)C(C)=O)cc2)c1Cl (stereo not drawn) | > 10000 nM |
| 324 nM | CCC(Nc1cc(C)ncn1)c1ccc(Oc2ccc(F)cc2)cc1 (stereo not drawn) | > 10000 nM |
| 760 nM | CCCc1ncnc(NC(CC)c2ccc(Oc3ccc(F)cc3)cc2)c1Br (stereo not drawn) | > 10000 nM |
| 15 nM | CCC(Nc1nc(C)nc(Cl)c1N)c1ccc(Oc2ccc(F)cc2)cc1 (stereo not drawn) | > 10000 nM |
| 28 nM | CCc1ncnc(NC(CC)c2ccc(C(C)(C)C)cc2)c1Cl (stereo not drawn) | > 10000 nM |
| 331 nM | CCc1ncnc(NCc2ccc(C(C)(C)C)cc2)c1Cl | > 10000 nM |
| 4890 nM | CCc1ncnc(NC(C)c2ccc(NC(=O)N(C)CCCN(C)C(C)=O)cc2)c1Cl (stereo not drawn) | > 10000 nM |
| 16 nM | CCc1ncnc(NC(C)c2ccc(C(C)(C)C)cc2)c1Cl (stereo not drawn) | > 10000 nM |
| 3 nM | CCc1ncnc(NC(CC)c2ccc(Oc3ccc(F)cc3)cc2)c1Br (stereo not drawn) | > 10000 nM |
| 2660 nM | CCc1ncnc(NC(CC)c2ccc([N+](=O)[O-])cc2)c1Cl (stereo not drawn) | > 10000 nM |
| 48 nM | CCc1ncnc(NC(CC)c2ccc(Oc3ncnc4ccccc34)cc2)c1Cl (stereo not drawn) | > 10000 nM |
| 622 nM | CCc1ncnc(NC(C)c2ccc(NC(=O)CCCC[C@@H]3SC[C@@H]4NC(=O)N[C@@H]43)cc2)c1Cl (stereo partly drawn) | > 10000 nM |
| 17 nM | CCc1ncnc(NC(CC)c2ccc(-c3ccccc3)cc2)c1Cl (stereo not drawn) | > 10000 nM |
| 778 nM | CCc1ncnc(NC(C)c2cc3c(cc2O)CCCC3)c1Cl (stereo not drawn) | > 10000 nM |
| 353 nM | CCc1ncnc(NC(C)c2ccc3c(c2)N=C(NCCO)CO3)c1Cl (stereo not drawn) | > 10000 nM |
| 691 nM | CCc1ncnc(NC(C)c2cc3cccc(OC)c3o2)c1Cl (stereo not drawn) | > 10000 nM |
| 42 nM | CCc1ncnc(NC(C)c2ccc3ccccc3n2)c1Cl (stereo not drawn) | > 10000 nM |
| 170 nM | CCc1ncnc(NC(C)c2ccc3c(c2)CCCC3)c1Cl (stereo not drawn) | > 10000 nM |

| Structure (SMILES) | EC50 [2] | CC50 at 48 h [1] |
| --- | --- | --- |
| CCc1ncnc(NC(C)c2ccc(OC(=O)N(C)CCCN(C)C(C)=O)cc2)c1Cl (stereo not drawn) | 327 nM | > 10000 nM |
| CCc1ncnc(NC(C)c2ccc(OC(=O)NCCCNC(C)=O)cc2)c1Cl (stereo not drawn) | 190 nM | > 10000 nM |
| CCc1ncnc(NC(C)c2ccc(OC(=O)NCCCOCCCNC(C)=O)cc2)c1Cl (stereo not drawn) | 5 nM | > 10000 nM |
| Cc1ccnc2c1NC(=O)c1cccnc1N2C1CC1 [NEVIRAPINE] | 50 nM | > 10000 nM |
| CCc1ncnc(NC(C)c2ccc(OC(=O)NCCOCCOCCOCCNC(C)=O)cc2)c1Cl (stereo not drawn) | 190 nM | > 10000 nM |
| CCc1ncnc(N(C)C(C)c2ccc(OC(=O)N(C)C)cc2)c1Cl (stereo not drawn) | > 10000 nM | > 10000 nM |
| CCc1ncnc(NC(C)c2ccc(OC(=O)N(C)CCOCCN(C)C(C)=O)cc2)c1Cl (stereo not drawn) | 4 nM | > 10000 nM |
| CCc1ncnc(NC(C)c2ccc(OC(=O)N(C)C)cc2)c1Cl (stereo not drawn) | 4 nM | > 10000 nM |
| CCc1ncnc(NC(C)c2ccc(OC(=O)NCCOCCNC(C)=O)cc2)c1Cl (stereo not drawn) | 5 nM | > 10000 nM |
| CCc1ncnc(N(C)C(C)c2ccc(OC(=O)N(C)CCOCCN(C)C(C)=O)cc2)c1Cl (stereo not drawn) | > 10000 nM | > 10000 nM |
